ChEMBL document CHEMBL1132578, “New peptidic cysteine protease inhibitors derived from the electrophilic alpha-amino acid aziridine-2,3-dicarboxylic acid” (J Med Chem, 1999)

Assays:
[1] = target: calpain I; assay: Inhibition constant for the non time dependent inhibition of calpain I
[2] = target: Procathepsin L (Homo sapiens) (UniProt P07711); assay: Evaluated for second-order rate constants for the inactivation of mammalian lysosomal cathepsin L.
[3] = target: Cathepsin B (Bos taurus) (UniProt P07688); assay: Evaluated for second-order rate constants for the inactivation of mammalian lysosomal cathepsin B.
[4] = target: T1, Papain (Carica papaya) (UniProt P00784); assay: Second-order rate constants for the inactivation of papain (vacuolar plant enzyme)
T1 sequence (whole entry): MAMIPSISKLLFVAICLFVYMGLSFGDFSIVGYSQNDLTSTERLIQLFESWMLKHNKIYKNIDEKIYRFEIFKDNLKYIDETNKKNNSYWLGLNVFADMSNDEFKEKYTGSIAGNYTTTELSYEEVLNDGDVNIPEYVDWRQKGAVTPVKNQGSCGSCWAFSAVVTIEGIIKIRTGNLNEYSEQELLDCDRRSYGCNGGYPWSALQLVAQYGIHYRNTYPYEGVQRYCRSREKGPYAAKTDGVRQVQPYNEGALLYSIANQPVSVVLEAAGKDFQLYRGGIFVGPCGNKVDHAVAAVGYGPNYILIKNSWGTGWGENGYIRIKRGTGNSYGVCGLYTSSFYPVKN
In short: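 Papain with L-BAPA (405 nm) in 50 mM phosphate pH 6.5, 5 mM EDTA, 5 mM cysteine, or with Z-Phe-Arg-AMC in phosphate pH 6.5 with DTT, EDTA, Brij 35; 25 °C. kobs at 3–7 inhibitor concentrations, continuous or dilution assay; k2nd = ki/Ki, or from linear kobs vs [I] when unsaturated; substrate-corrected (Km 2.5 mM L-BAPA, 0.09 mM Z-Phe-Arg-AMC).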

[5] = target: T2, Pro-cathepsin H (Homo sapiens, UniProt P09668); assay: Inhibition constant for the non time dependent inhibition of Cathepsin H; no inhibition
T2 sequence (P09668 whole entry): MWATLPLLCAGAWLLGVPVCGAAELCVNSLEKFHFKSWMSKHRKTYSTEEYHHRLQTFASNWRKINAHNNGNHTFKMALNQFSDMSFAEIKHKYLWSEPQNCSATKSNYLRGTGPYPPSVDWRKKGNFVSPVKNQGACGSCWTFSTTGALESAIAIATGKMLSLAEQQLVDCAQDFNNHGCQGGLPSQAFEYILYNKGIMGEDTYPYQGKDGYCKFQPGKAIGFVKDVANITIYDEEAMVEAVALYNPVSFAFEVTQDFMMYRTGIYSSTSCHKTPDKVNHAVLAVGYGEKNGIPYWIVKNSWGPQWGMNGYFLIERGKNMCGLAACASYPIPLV

[6] = target: T1, Papain (Carica papaya); assay: pH dependency of inhibition of papain without the compound at pH 6.5 mean values from five assays.
In short: (§1)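 Papain (0.5 mg/mL) with 1.49 mM L-BAPA, with or without 17 µM inhibitor for 30 min, at pH 5.2–8.0 (citrate pH 4–6, phosphate pH 6–8), 25 °C; nitroanilide release read at 405 nm. Activities are means of five assays; percent inhibition compares inhibited and uninhibited activity.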

[7] = target: T1, Papain (Carica papaya); assay: Percent inhibition of papain by the compound at pH 6.0; settings: concentration not given here
In short: as §1

[8] = target: T1, Papain (Carica papaya); assay: pH dependency of inhibition of papain with the compound at pH 7.0 [I] = 17 uM, incubation time = 30 minutes, [S] = 1.49 mM L-BAPA, [E] = 0.5 mg m/L
In short: as §1

[9] = target: T1, Papain (Carica papaya)
[10] = target: T1, Papain (Carica papaya); assay: Percent inhibition of papain by the compound at pH 5.2; settings: concentration not given here
In short: as §1

[11] = target: T3, Calpain-1 catalytic subunit (Homo sapiens, UniProt P07384); assay: Compound was evaluated for inhibition constant for the non-time dependent inhibition of Calpain 1; no inhibition; set-up: species or system Sus scrofa
T3 sequence (P07384 whole entry): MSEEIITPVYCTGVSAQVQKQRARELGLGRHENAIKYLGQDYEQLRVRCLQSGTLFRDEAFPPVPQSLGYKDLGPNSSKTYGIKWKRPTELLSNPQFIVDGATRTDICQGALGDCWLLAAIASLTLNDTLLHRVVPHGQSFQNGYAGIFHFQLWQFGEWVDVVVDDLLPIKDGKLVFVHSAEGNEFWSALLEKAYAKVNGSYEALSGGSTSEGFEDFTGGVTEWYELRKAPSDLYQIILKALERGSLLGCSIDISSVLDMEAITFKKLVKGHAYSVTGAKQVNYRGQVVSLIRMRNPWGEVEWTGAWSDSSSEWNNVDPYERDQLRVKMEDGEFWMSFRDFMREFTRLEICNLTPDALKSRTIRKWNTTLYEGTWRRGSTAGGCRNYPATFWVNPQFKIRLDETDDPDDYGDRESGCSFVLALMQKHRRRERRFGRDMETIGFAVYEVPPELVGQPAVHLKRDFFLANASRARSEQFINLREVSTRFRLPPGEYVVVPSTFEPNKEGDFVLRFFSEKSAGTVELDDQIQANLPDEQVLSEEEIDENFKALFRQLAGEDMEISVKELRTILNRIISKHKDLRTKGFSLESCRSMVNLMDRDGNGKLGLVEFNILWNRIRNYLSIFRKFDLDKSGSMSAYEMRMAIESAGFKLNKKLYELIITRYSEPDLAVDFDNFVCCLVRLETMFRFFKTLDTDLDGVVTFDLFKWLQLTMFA

[12] = target: T1, Papain (Carica papaya); assay: Percent inhibition of papain by the compound at pH 7.0; settings: concentration not given here
In short: as §1

[13] = target: T1, Papain (Carica papaya); assay: pH dependency of inhibition of papain with the compound at pH 6.0 [I] = 17 uM, incubation time = 30 minutes, [S] = 1.49 mM L-BAPA, [E] = 0.5 mg m/L
In short: as §1

[14] = target: T1, Papain (Carica papaya); remark: listed apart in the source
[15] = target: Cathepsin B (Bos taurus) (UniProt P07688)
[16] = target: T1, Papain (Carica papaya); assay: pH dependency of inhibition of papain with the compound at pH 5.2 [I] = 17 uM, incubation time = 30 minutes, [S] = 1.49 mM L-BAPA, [E] = 0.5 mg m/L
In short: as §1

[17] = target: T1, Papain (Carica papaya); remark: listed apart in the source
[18] = target: T1, Papain (Carica papaya); assay: pH dependency of inhibition of papain without the compound at pH 7.0 mean values from five assays.
In short: as §1

[19] = target: T1, Papain (Carica papaya); assay: pH dependency of inhibition of papain with the compound at pH 8.0 [I] = 17 uM, incubation time = 30 minutes, [S] = 1.49 mM L-BAPA, [E] = 0.5 mg m/L
In short: as §1

[20] = target: T1, Papain (Carica papaya); assay: Percent inhibition of papain by the compound at pH 8.0; settings: concentration not given here
In short: as §1

[21] = target: T1, Papain (Carica papaya); assay: pH dependency of inhibition of papain without the compound at pH 8.0 mean values from five assays.
In short: as §1

[22] = target: T2, Pro-cathepsin H; assay: Compound was evaluated for inhibition constant for the non-time dependent inhibition of Cathepsin H.
[23] = target: T1, Papain (Carica papaya); assay: pH dependency of inhibition of papain without the compound at pH 6.0 mean values from five assays.
In short: as §1

[24] = target: T1, Papain (Carica papaya); remark: listed apart in the source
[25] = target: T1, Papain (Carica papaya); assay: pH dependency of inhibition of papain without the compound at pH 5.2 mean values from five assays.
In short: as §1

[26] = target: T1, Papain (Carica papaya); assay: Percent inhibition of papain by the compound at pH 6.5; settings: concentration not given here
In short: as §1

[27] = target: T1, Papain (Carica papaya); assay: pH dependency of inhibition of papain with the compound at pH 6.5 [I] = 17 uM, incubation time = 30 minutes, [S] = 1.49 mM L-BAPA, [E] = 0.5 mg m/L
In short: as §1

[28] = target: Procathepsin L (Homo sapiens) (UniProt P07711); settings: Paramecium tetraurelia

Procathepsin L (Homo sapiens), sequence (P07711 114-333 limits assumed): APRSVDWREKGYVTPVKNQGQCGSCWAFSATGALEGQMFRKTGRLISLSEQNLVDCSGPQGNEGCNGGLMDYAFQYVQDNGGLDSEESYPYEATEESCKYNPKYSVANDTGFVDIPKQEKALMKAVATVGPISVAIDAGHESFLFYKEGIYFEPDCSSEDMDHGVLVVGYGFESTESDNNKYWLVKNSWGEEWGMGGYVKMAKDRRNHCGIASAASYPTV

Molecule `CCOC(=O)[C@@H]1[C@@H](C(=O)OCC)N1C(=O)[C@H](C)NC(=O)OCc1ccccc1` has a Ki [1] of 160 µM, a ki/Ki [2] of 5.08 M⁻¹ s⁻¹ and a ki/Ki [3] of 1.12 M⁻¹ s⁻¹. For the same molecule, the ki/Ki [4] was 1.22 M⁻¹ s⁻¹ and the Ki [5] was “Not Active”.

Molecule `CCOC(=O)[C@@H]1[C@@H](C(=O)OCC)N1C(=O)[C@H](Cc1ccccc1)NC(=O)OC(C)(C)C` has an Activity [6] of 7.38 mU/mL, an inhibition [7] of 81.1% and an Activity [8] of 0.75 mU/mL. The ki/Ki [9] was 1.2 M⁻¹ s⁻¹, the inhibition [10] was 71.6% and the Ki [11] was “Not Active”. The inhibition [12] was 89.8%, the Activity [13] was 1.38 mU/mL and the ki/Ki [14] was 6.8 M⁻¹ s⁻¹. For the same molecule, the ki/Ki [15] was 2.08 M⁻¹ s⁻¹, the Activity [16] was 1.86 mU/mL and the ki/Ki [17] was 6.83 M⁻¹ s⁻¹. It also gave an Activity [18] of 7.33 mU/mL, an Activity [19] of 0.75 mU/mL and an inhibition [20] of 89.7%. It also gave an Activity [21] of 7.31 mU/mL, a Ki [22] of 210 µM and an Activity [23] of 7.33 mU/mL. For the same molecule, the ki/Ki [24] was 7.07 M⁻¹ s⁻¹, the Activity [25] was 6.54 mU/mL and the inhibition [26] was 86.7%. For the same molecule, the Activity [27] was 0.98 mU/mL and the ki/Ki [28] was 1.08 M⁻¹ s⁻¹.
